We go through one compound from ChEMBL document CHEMBL1152663, “Antimalarial and antitrypanosomal activity of a series of amide and sulfonamide derivatives of a 2,5-diaminobenzophenone” (Bioorg Med Chem, 2009).

In data set [1] the target is T1, Multidrug resistance protein Pgh1 (Plasmodium falciparum) (UniProt Q9NG76).
T1 sequence (whole entry): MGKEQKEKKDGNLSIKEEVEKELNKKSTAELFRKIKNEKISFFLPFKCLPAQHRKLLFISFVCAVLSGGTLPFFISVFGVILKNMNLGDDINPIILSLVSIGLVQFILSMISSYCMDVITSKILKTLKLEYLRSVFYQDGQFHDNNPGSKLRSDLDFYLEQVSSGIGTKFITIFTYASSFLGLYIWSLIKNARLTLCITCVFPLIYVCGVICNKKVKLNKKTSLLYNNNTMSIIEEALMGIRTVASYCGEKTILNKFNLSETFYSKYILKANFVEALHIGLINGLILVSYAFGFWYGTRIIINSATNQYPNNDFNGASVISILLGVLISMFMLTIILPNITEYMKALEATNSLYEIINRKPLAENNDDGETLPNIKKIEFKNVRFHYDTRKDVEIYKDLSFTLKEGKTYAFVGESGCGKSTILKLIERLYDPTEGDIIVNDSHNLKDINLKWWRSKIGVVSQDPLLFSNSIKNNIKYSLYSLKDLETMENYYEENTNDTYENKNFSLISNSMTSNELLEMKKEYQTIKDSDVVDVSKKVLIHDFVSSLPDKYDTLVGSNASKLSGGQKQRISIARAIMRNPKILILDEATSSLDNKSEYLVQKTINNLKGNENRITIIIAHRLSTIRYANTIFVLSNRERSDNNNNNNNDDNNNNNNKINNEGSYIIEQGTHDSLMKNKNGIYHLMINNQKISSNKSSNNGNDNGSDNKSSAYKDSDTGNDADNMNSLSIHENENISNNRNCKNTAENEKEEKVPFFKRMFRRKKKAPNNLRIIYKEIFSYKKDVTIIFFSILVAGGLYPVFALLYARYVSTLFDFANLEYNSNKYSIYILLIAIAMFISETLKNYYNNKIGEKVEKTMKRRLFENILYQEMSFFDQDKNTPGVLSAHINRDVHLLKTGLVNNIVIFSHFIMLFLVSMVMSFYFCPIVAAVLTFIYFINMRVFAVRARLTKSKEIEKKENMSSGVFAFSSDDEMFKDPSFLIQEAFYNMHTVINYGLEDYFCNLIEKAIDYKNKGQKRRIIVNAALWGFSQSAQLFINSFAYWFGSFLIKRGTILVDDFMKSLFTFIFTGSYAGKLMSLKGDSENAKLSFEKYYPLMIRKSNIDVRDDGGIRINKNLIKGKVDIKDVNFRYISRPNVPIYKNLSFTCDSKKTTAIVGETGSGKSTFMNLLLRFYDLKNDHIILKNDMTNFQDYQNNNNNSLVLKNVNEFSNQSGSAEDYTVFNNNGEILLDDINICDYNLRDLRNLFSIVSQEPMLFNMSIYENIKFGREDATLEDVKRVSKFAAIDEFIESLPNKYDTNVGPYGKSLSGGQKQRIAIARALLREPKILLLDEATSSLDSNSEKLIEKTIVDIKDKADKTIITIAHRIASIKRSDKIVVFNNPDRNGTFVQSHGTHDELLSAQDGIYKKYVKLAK
Put plainly: Inhibition of Plasmodium PGH1-mediated fluorochrome accumulation into parasite digestive vacuole at […] concentration.

The target of data set [2] is ATP-dependent translocase ABCB1 (Homo sapiens, UniProt P08183). Put plainly: Inhibition of ABCB1 overexpressed in human CCRF-CEM/VCR1000 cell assessed as inhibition of daunomycin efflux after 30 mins by FACS analysis.
The test system of data set [3] is Trypanosoma brucei brucei. Put plainly: Antitrypanosomal activity against Trypanosoma brucei brucei TC221 after 48 hrs by alamar blue assay. The class given is functional, organism-based. The note with it: TC221, 48 h. The essentials: (§1)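 T. b. brucei TC 221 trypomastigotes grown in Baltz medium; 10⁴ parasites/mL exposed to graded compound concentrations (DMSO or 0.1 M NaOH solutions) at 37 °C, 5% CO₂. Alamar Blue absorbance at 550 nm (reference 630 nm) read at 48 h and 72 h. Parasite-only and compound-only controls; ED₅₀ by linear interpolation of three measurements.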
In general terms: Alamar Blue is a resazurin reagent that responds to reducing activity.

The nature of data set [4]: Selectivity index, ratio of CC50 for human HeLa cells to IC50 for Plasmodium falciparum Dd2 […] cells. It is filed as functional. A digest of the protocol:
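Selectivity index computed as HeLa CC₅₀ (72 h methylene blue assay) divided by P. falciparum Dd2 IC₅₀ (72 h [³H]-hypoxanthine assay).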

The test system of another data set is Plasmodium falciparum. Put plainly: Antimalarial activity against Plasmodium falciparum Dd2 […] cells after 72 hrs by [3H]hypoxanthine incorporation assay. It is filed as functional, organism-based. The essentials: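 Synchronized (sorbitol) blood-stage P. falciparum Dd2 cultures exposed to a range of compound concentrations for 72 h; growth read by [³H]-hypoxanthine incorporation, percent inhibition used to derive IC₅₀. At least three independent repeats, mean ± SEM.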

The test system of data set [5] is Trypanosoma brucei brucei. Put plainly: Antitrypanosomal activity against Trypanosoma brucei brucei TC221 after 72 hrs by alamar blue assay. The class given is functional, organism-based. The note with it: TC221, 72 h. A digest of the protocol: as §1
The nature of data set [6]: Cytotoxicity against human HeLa cells after 72 hrs by methylene blue staining. The class given is cell-based. A digest of the protocol:
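HeLa cells in RPMI 1640 with 10% heat-inactivated FBS and gentamicin; ~10,000 cells/well preincubated 48 h, then exposed to compound (DMSO stock 10 mg/mL diluted 1:200) for 72 h at 37 °C, 5% CO₂. Glutaraldehyde fixation, 0.05% methylene blue staining, elution with 0.33 M HCl, OD 660 nm.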

Each structure is given as a SMILES string. Activity calls are given as the source filed them. No cut-off for these calls is given here.

One may read the EC50 as the concentration giving half of the maximal effect. The IC50 is the concentration that gives 50% inhibition. A high value points to weaker potency. As usually defined, the CC50 is the concentration that lowers cell viability or growth by half. A higher CC50 goes with lower toxicity to the cells. Take `CN1CCN(C(C(=O)Nc2ccc(NS(C)(=O)=O)cc2C(=O)c2ccccc2)c2ccccc2)CC1` (racemic): the inhibition result in data set [1] was “inactive”. In data set [2], the EC50 stood at 15.5 µM. The IC50 is 5.58 µM in data set [3], 10.6 µM in the data set with Plasmodium falciparum and 5.84 µM in data set [5]. Also, in data set [4], the “Ratio CC50/IC50” value is 9. In data set [6], the CC50 at 72 h came to 99 µM.
